Some results are limits rather than exact numbers.

By CC50 is commonly meant the concentration at which the toxic effect on the cells reaches its halfway point. What is called EC50 is the concentration needed to bring the measured effect to its halfway point.

Test system in the first data set: not listed separately
The data set can be described thus: Selectivity index, ratio of CC50 for human CEM-SS cells to EC50 for Human immunodeficiency virus 1 infected in human CEM-SS cells. The settings on record: read-out: Ratio CC50/EC50. Type of data set: toxicity, cell-based. The gist of the method: (§1)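 EC50 is the concentration that reduces virus replication by 50%. CC50 is the concentration giving 50% loss of viability in uninfected cells. Both are calculated by linear regression analysis. The selectivity index is CC50 divided by EC50.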
As for `O=c1[nH]c(=O)n(Cc2ccc(Cl)cc2Cl)cc1NCCc1ccccc1`, the selectivity ratio was over 2.34.

`Cc1cn([C@H]2C[C@H](N=[N+]=[N-])[C@@H](CO)O2)c(=O)[nH]c1=O` [ZIDOVUDINE]: the selectivity ratio is over 125.

In the case of `O=c1[nH]c(=O)n(Cc2ccc(Cl)cc2Cl)cc1NCc1ccccc1`, the selectivity ratio is over 1.8.

For `Cc1cc(C)cc(Cn2cc(Nc3ccccc3)c(=O)[nH]c2=O)c1`, the selectivity ratio is over 16.8.

On to `Cc1cccc(Cn2cc(Nc3ccccc3)c(=O)[nH]c2=O)c1`, for which the selectivity ratio was over 4.5.

For the compound `Cc1cc(C)cc(Cn2cc(NCc3ccccc3)c(=O)[nH]c2=O)c1`, the selectivity ratio is 17.8.

Test system in the next data set: not listed separately
The data set can be described thus: Cytotoxicity against human CEM-SS cells assessed as cell viability by XTT assay. The format is cell-based.
Settings: not given
The gist of the method:
as §1
Turning to `O=c1[nH]c(=O)n(Cc2ccc(Cl)cc2Cl)cc1NCCc1ccccc1`, the CC50 was over 100 µM.

As for `Cc1cn([C@H]2C[C@H](N=[N+]=[N-])[C@@H](CO)O2)c(=O)[nH]c1=O` [ZIDOVUDINE], the CC50 was over 1 µM.

As to `O=c1[nH]c(=O)n(Cc2ccc(Cl)cc2Cl)cc1NCc1ccccc1`, the CC50 is over 100 µM.

Turning to `O=c1[nH]c(=O)n(Cc2cccc(Oc3ccccc3)c2)cc1Nc1ccccc1`, the CC50 is over 100 µM.

For `Cc1cc(C)cc(Cn2cc(Nc3ccccc3)c(=O)[nH]c2=O)c1`, the CC50 was over 200 µM.

For the compound `Cc1cccc(Cn2cc(Nc3ccccc3)c(=O)[nH]c2=O)c1`, the CC50 was over 200 µM.

Consider `Cc1cc(C)cc(Cn2cc(NCc3ccccc3)c(=O)[nH]c2=O)c1`, for which the CC50 amounted to 168 µM.

For `Cc1ccccc1Cn1cc(Nc2ccccc2)c(=O)[nH]c1=O`, the CC50 is over 100 µM.

`O=c1[nH]c(=O)n(Cc2ccccc2)cc1Nc1ccccc1`: the 50% cytotoxic concentration (CC50) is over 100 µM.

In another data set the test system is Human immunodeficiency virus 1. Description: Antiviral activity against Human immunodeficiency virus 1 infected in human CEM-SS cells assessed as virus induced cytopathic effects. The format is functional, organism-based. Particulars: Human immunodeficiency virus 1, CEM-SS. Summed up:
as §1
Background: Damage to the host cells serves as the signal in cytopathic effect assays.
In the case of `O=c1[nH]c(=O)n(Cc2ccc(Cl)cc2Cl)cc1NCCc1ccccc1`, the EC50 came to 42.7 µM.

Consider `Cc1cn([C@H]2C[C@H](N=[N+]=[N-])[C@@H](CO)O2)c(=O)[nH]c1=O` [ZIDOVUDINE], for which the EC50 was found to be 0.008 µM.

`O=c1[nH]c(=O)n(Cc2ccc(Cl)cc2Cl)cc1NCc1ccccc1`: the EC50 came to 54.6 µM.

`O=c1[nH]c(=O)n(Cc2cccc(Oc3ccccc3)c2)cc1Nc1ccccc1`: the EC50 was over 100 µM.

Take `Cc1cc(C)cc(Cn2cc(Nc3ccccc3)c(=O)[nH]c2=O)c1`: the EC50 came out at 11.9 µM.

As to `Cc1cccc(Cn2cc(Nc3ccccc3)c(=O)[nH]c2=O)c1`, the EC50 worked out at 44.7 µM.

As for `Cc1cc(C)cc(Cn2cc(NCc3ccccc3)c(=O)[nH]c2=O)c1`, the EC50 was 9.5 µM.

Take `Cc1ccccc1Cn1cc(Nc2ccccc2)c(=O)[nH]c1=O`: the EC50 was over 100 µM.

With `O=c1[nH]c(=O)n(Cc2ccccc2)cc1Nc1ccccc1`, the EC50 is over 100 µM.

Test system in the next data set: not listed separately
The data set can be described thus: Selectivity index, ratio of CC50 for human Akata cells to EC50 for Epstein-Barr virus infected in human Akata cells. Type of data set: toxicity, cell-based. Particulars: read-out: Ratio CC50/EC50. Summed up: as §1
In the case of `O=c1[nH]c(=O)n(Cc2ccc(Cl)cc2Cl)cc1NCCc1ccccc1`, the selectivity ratio was over 1.5.

Consider `O=c1[nH]c(=O)n(Cc2ccc(Cl)cc2Cl)cc1NCc1ccccc1`, for which the selectivity ratio is 2.4.

Regarding `O=c1[nH]c(=O)n(Cc2cccc(Cl)c2)cc1Nc1ccccc1`, the selectivity ratio is over 5.

Turning to `O=c1[nH]c(=O)n(Cc2cccc(Oc3ccccc3)c2)cc1Nc1ccccc1`, the selectivity ratio is over 43.

Turning to `Cc1cc(C)cc(Cn2cc(Nc3ccccc3)c(=O)[nH]c2=O)c1`, the selectivity ratio was under 4.8.

Turning to `Cc1cccc(Cn2cc(Nc3ccccc3)c(=O)[nH]c2=O)c1`, the selectivity ratio is over 1.

In the case of `Cc1ccc(Nc2cn(Cc3ccc(Cl)cc3Cl)c(=O)[nH]c2=O)cc1`, the selectivity ratio is 2.1.

`Cc1ccccc1Cn1cc(Nc2ccccc2)c(=O)[nH]c1=O`: the selectivity ratio was over 8.3.

Regarding `O=c1[nH]c(=O)n([C@H]2CO[C@@H](CO)O2)cc1I`, the selectivity ratio is over 3030.

A further data set relates to Human gammaherpesvirus 4. Description: Antiviral activity against Epstein-Barr virus infected in human Akata cells assessed as virus induced cytopathic effects by XTT assay. The settings on record: human gammaherpesvirus 4, Akata. Type of data set: functional, organism-based. The gist of the method: as §1
Consider `O=c1[nH]c(=O)n(Cc2ccc(Cl)cc2Cl)cc1NCCc1ccccc1`, for which the EC50 turned out to be 67.2 µM.

Regarding `O=c1[nH]c(=O)n(Cc2ccc(Cl)cc2Cl)cc1NCc1ccccc1`, the EC50 is 39.6 µM.

On to `O=c1[nH]c(=O)n(Cc2cccc(Cl)c2)cc1Nc1ccccc1`, for which the EC50 was found to be 20 µM.

On to `O=c1[nH]c(=O)n(Cc2cccc(Oc3ccccc3)c2)cc1Nc1ccccc1`, for which the EC50 came out at 2.3 µM.

With `Cc1cc(C)cc(Cn2cc(Nc3ccccc3)c(=O)[nH]c2=O)c1`, the EC50 was over 20 µM.

As to `Cc1cccc(Cn2cc(Nc3ccccc3)c(=O)[nH]c2=O)c1`, the EC50 worked out at 99.1 µM.

As to `Cc1ccc(Nc2cn(Cc3ccc(Cl)cc3Cl)c(=O)[nH]c2=O)cc1`, the EC50 is 43.3 µM.

As to `Cc1ccccc1Cn1cc(Nc2ccccc2)c(=O)[nH]c1=O`, the EC50 turned out to be 12 µM.

For `O=c1[nH]c(=O)n([C@H]2CO[C@@H](CO)O2)cc1I`, the EC50 was 0.033 µM.

Test system in the next data set: not listed separately
The data set can be described thus: Cytotoxicity against human Akata cells assessed as cell viability by XTT assay. The format is cell-based.
Settings: not given
Summed up: as §1
(In general: Tetrazolium assays rely on reduction of a dye to a coloured formazan, in cell work by metabolically active cells.)
Consider `O=c1[nH]c(=O)n(Cc2ccc(Cl)cc2Cl)cc1NCCc1ccccc1`, for which the CC50 is over 100 µM.

As for `O=c1[nH]c(=O)n(Cc2ccc(Cl)cc2Cl)cc1NCc1ccccc1`, the CC50 came out at 96.3 µM.

In the case of `O=c1[nH]c(=O)n(Cc2cccc(Cl)c2)cc1Nc1ccccc1`, the CC50 was over 100 µM.

As for `O=c1[nH]c(=O)n(Cc2cccc(Oc3ccccc3)c2)cc1Nc1ccccc1`, the CC50 is over 100 µM.

Consider `Cc1cc(C)cc(Cn2cc(Nc3ccccc3)c(=O)[nH]c2=O)c1`, for which the CC50 stood at 96.2 µM.

For `Cc1cccc(Cn2cc(Nc3ccccc3)c(=O)[nH]c2=O)c1`, the CC50 was over 100 µM.

As for `Cc1ccc(Nc2cn(Cc3ccc(Cl)cc3Cl)c(=O)[nH]c2=O)cc1`, the CC50 turned out to be 92.3 µM.

As to `Cc1ccccc1Cn1cc(Nc2ccccc2)c(=O)[nH]c1=O`, the CC50 is over 100 µM.

`O=c1[nH]c(=O)n([C@H]2CO[C@@H](CO)O2)cc1I`: the CC50 was over 100 µM.

For the origin of these results see ChEMBL document CHEMBL1287718, “1-Benzyl derivatives of 5-(arylamino)uracils as anti-HIV-1 and anti-EBV agents” (Bioorg Med Chem, 2010).
